Assay outcomes from PubChem.
KCNK9 block = inhibitors of human KCNK9 two-pore domain potassium channel; Q9NPC2; HEK293 KCNK9, FluxOR thallium flux fluorescence; active compounds read low; B-score at 10 µM; actives 1.2% (n = 310,000);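 active = ratio B-score over 3 SD below the library mean, with starting fluorescence within 5 SD of its mean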;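 note: negative B-score means less thallium flux so channel inhibition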
KCNK3 inh = human KCNK3 channel inhibition, primary screen | CHO-KCNK3 thallium flux, FluxOR fluorescence; active compounds read low | B-score at 10 µM | actives 0.84% (n = 340,000) | AID 602410;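 active = B-score under library mean minus 4 SD, starting fluorescence ratio at most library mean plus 5 SD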;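 note: more negative B-score means stronger inhibition of thallium flux through KCNK3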
KCNQ1 pot = human KCNQ1 channel potentiation or activation; B-score at 10 µM; P51787; CHO-K1 KCNQ1, thallium flux FluxOR fluorescence; active compounds read high; actives 0.35% (n = 310,000);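 active = fluorescence ratio B-score, a plate-corrected score, at least three library SD, with initial intensity B-score within 5 SD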
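Schedule – 37 °C overnight plating, 90-min dark dye load, 20-min compound pretreatment · System – stable KCNQ1 CHO-K1 line · Probe or stimulus – thallium- and potassium-containing depolarizing buffer · Measured by – kinetic FluxOR fluorescence, 10 s baseline plus 110 s post-stimulus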
hERG rescue = hERG (human) protection from proarrhythmic block; Q12809; CHO-hERG, FluxOR thallium flux, dofetilide IC70 present; activation (rescue from dofetilide block), less the hit threshold, % at 10 µM; actives 0.51% (n = 310,000);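 active = activation above the mean of controls blocked by dofetilide plus 5 SD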;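 note: thallium influx through hERG after potassium depolarization seen as dye fluorescence rise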
Kir21 block = inhibitors of mouse Kir2.1 inward-rectifier potassium channel. P35561. HEK293-Kir2.1, FluxOR thallium flux fluorescence; active compounds read low. B-score at 10 µM. actives 0.85% (n = 310,000). AID 1672;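 active = fluorescence ratio B-score at or below minus 3 SD of library scores, with starting-brightness B-score within 2 SD, cut at about -4.2 in these data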;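 note: channel flux triggered by added potassium and thallium sulfate stimulus; B-score of peak minus minimum fluorescence over baseline after thallium stimulus; more negative B-score means stronger Kir2.1 block with less thallium influx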
KCNQ1 inh = inhibitors of human KCNQ1 potassium channel | AID 2642 | P51787 | actives 1.3% (n = 310,000) | B-score at 10 µM | CHO-K1 KCNQ1, FluxOR thallium flux fluorescence; active compounds read high;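 active = compounds whose thallium flux B-score, printed positive for inhibition, exceeds three library SD while starting fluorescence stays within three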;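 note: channel opened by potassium depolarization with thallium stimulus after 20 min compound exposure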
KCNK9 block conf = confirmation of human KCNK9 potassium channel inhibitors; actives 43% (n = 4,900); shares compounds with KCNK9 block; inhibition, % at 10 µM; HEK293 KCNK9 cells, FluxOR thallium flux fluorescence;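 active = thallium signal inhibited by more than 5 SD of the compound-free buffer control wells, on both duplicate plates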;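 note: 0% = assay buffer control wells without compound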
Kir2-1 spec = selectivity of KCNK9 modulators against mouse Kir2.1; shares compounds with KCNK9 block; Kir2.1 cells, FluxOR thallium flux fluorescence; inhibition, % at 10 µM; actives 4% (n = 4,900);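 active = thallium signal drop more than 5 SD beyond the mean of the no-compound control wells, seen in both duplicate plates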;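 note: signal is fluorescence rise after thallium addition divided by baseline fluorescence; plate controls were assay buffer only for no effect and full block by chlorpromazine control for full effect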
KCNK9 uninduced = non-induced cell nonspecific activity of KCNK9 modulators; shares compounds with KCNK9 block; non-induced KCNK9-HEK293, FluxOR thallium flux; inhibition, % at 10 µM; actives 40% (n = 4,900); AID 492997;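 active = thallium signal drop beyond 5 SD of the untreated control mean, on both duplicate plates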;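 note: plate controls were buffer only IC0 wells for no effect and SID17386958 at its maximal inhibitory level for full effect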
Numbers without * were called inactive; i = inactive; x = not tested or not shown. Sampled rows, rich in hits. Any-hit rate of the full collection: about 3.7%.

SMILES | KCNK9 block | KCNK3 inh | KCNQ1 pot | hERG rescue | Kir21 block | KCNQ1 inh | KCNK9 block conf | Kir2-1 spec | KCNK9 uninduced
CS(=O)(=O)N(CC(=O)NCCSCc1ccccc1Cl)c1ccc(F)cc1 | i | i | i | -1 | -0.97 | i | x | x | x
CCNc1nc(NC(C)C)nc(SCCOC(=O)c2ccccc2)n1 | i | i | i | -6 | -1.4 | i | x | x | x
O=S(=O)(Nc1ncnc2scc(-c3ccc(F)cc3)c12)c1cc(F)ccc1F | i | i | i | -19 | -0.03 | 6* | i | i | i
Cc1ccc(C)n1-n1c(C)nc2sc(-c3ccccc3)cc2c1=O | i | i | i | -11 | -1.9 | i | i | i | i
Cc1sc(NC(=O)c2ccco2)c(C(c2cccnc2)N2CCN(CCO)CC2)c1C (centres undefined) | i | i | i | -4 | 1.3 | i | x | x | x
CC(C)CNC(=S)N1CCN(C(c2ccccc2)c2ccccc2)CC1 | i | i | i | -8 | -0.3 | i | x | x | x
COc1ccc(Sc2nnc(Cc3ccccc3)c3ccccc23)cc1 | -15* | i | i | -7 | 0.06 | i | i | i | 27%*
CCc1nnc(NC(=O)C2Cc3ccccc3CN2S(=O)(=O)CC)s1 (centres undefined) | i | i | i | -9 | -0.17 | i | x | x | x
NNC(=O)C(=O)/C=C1\NC2(CCCC2)Cc2ccccc21 | i | i | i | -8 | -0.25 | i | x | x | x
COc1ccc(OC)c(S(=O)(=O)NCC(c2cccs2)N2CCc3ccccc3C2)c1 (centres undefined) | -9.1* | i | i | -8 | -1.2 | i | i | i | i
COC(=O)c1c(N)sc2c1CCN(c1ncc(C(F)(F)F)cc1Cl)C2 | -9.4* | i | i | -4 | -0.42 | i | 38%* | i | i
CCN(CC)c1ccc(/C=N/N2CCN(Cc3ccccc3)CC2)cc1 | i | i | i | -5 | 0.16 | i | i | i | i
O=C(CNC(c1ccccc1)c1ccccc1)Nc1cc([N+](=O)[O-])ccc1Cl | -9.2* | i | i | -10 | -0.34 | i | 69%* | i | 41%*
CCC1=NN2C(=N)/C(=C/c3cc(C)n(Cc4ccccc4)c3C)C(=O)N=C2S1 | i | i | i | -8 | 0.13 | i | x | x | x
Cn1cc(CN2CCCC(C(=O)c3cc(F)ccc3F)C2)c2ccccc21 (centres undefined) | i | i | i | -12 | 0 | i | i | i | i
COCCOC(=O)C1=C(C)NC(C)=C(C(=O)OCCOC)C1/C=C/c1ccccc1OC | i | i | i | -7 | -1.9 | i | i | i | i
N#Cc1nc(-c2ccco2)oc1N1CCCC1 | i | i | i | -4 | -0.31 | i | x | x | x
CC(NC(=O)c1ccc(NC(=O)CC2SC(N3CCCC3)=NC2=O)cc1)c1ccc(F)cc1 (centres undefined) | x | i | x | x | x | x | x | x | x
CC(C)(CNC(=O)c1cccc(S(=O)(=O)NCc2ccccc2)c1)N1CCOCC1 | i | i | i | -6 | 0.89 | i | x | x | x
COc1ccc(NC2CCCN(C(=O)CCOc3ccccc3)C2)cc1 (centres undefined) | i | i | i | -8 | -0.47 | i | i | i | i
Cc1ccc(C#N)c(SCc2cccc(Br)c2)n1 | -12* | i | i | -4 | 0.53 | i | 42%* | i | 48%*
S=C(NCc1ccncc1)Nc1cc(Cl)cc(Cl)c1 | i | i | i | -14 | 0.24 | i | x | x | x
C=CCc1ccc(OCCCOc2ccc(C)c(C)c2)c(OC)c1 | i | i | i | -11 | -0.41 | i | i | i | i
Cc1ccc(C)c(N2CCN(C(=O)CCc3nc(-c4cccc(Cl)c4)no3)CC2)c1 | x | i | x | x | x | x | x | x | x
CNCCC(Oc1ccc(C(F)(F)F)cc1)c1ccccc1 (centres undefined) | i | i | i | x | -2.6 | i | x | x | x
SMILES | KCNK9 block | KCNK3 inh | KCNQ1 pot | hERG rescue | Kir21 block | KCNQ1 inh | KCNK9 block conf | Kir2-1 spec | KCNK9 uninduced
CC(C)CC(=O)N1CC=CC[C@@H](c2ccc(Cl)cc2)N(Cc2ccc(Cl)cc2)C(=O)[C@@H]1Cc1ccccc1 | x | i | x | x | x | x | x | x | x
Cc1ccc(C(=O)N/N=C2\SCC(=O)N2c2cc(C)ccc2C)cc1 | i | i | i | -11 | 0.83 | i | i | i | i
COc1ccc(NC(=O)CSC2=C(C#N)C(c3ccco3)C(C(=O)Nc3nc4ccccc4s3)=C(C)N2)cc1 (centres undefined) | i | i | i | -7 | 1.2 | i | x | x | x
Cc1cc(C)c(OCC(=O)Nc2ccccc2N2CCOCC2)c(C)c1 | -10* | -10* | i | -7 | -2 | i | i | i | 48%*
CN(CC(=O)NCc1ccccc1)Cc1cccc(F)c1 | i | i | i | -5 | 1.6 | i | x | x | x
CCC1CCCCN1C(=O)CSc1nc2ccsc2c(=O)n1Cc1ccccc1 (centres undefined) | i | i | i | -23 | -0.67 | i | i | i | i
Cc1sc2nc(C3CC3)nc(N3CCN(S(=O)(=O)c4ccc(F)cc4)CC3)c2c1C | i | i | i | -14 | 0.09 | i | x | x | x
Cc1ccc(C)c(S(=O)(=O)N2CCN(C(=O)c3sccc3C)CC2)c1 | i | i | i | -15 | -0.07 | i | x | x | x
CCCCNC(=O)C1CCN(Cc2ccc(OCc3ccccc3)c(OC)c2)CC1 | i | i | i | -4 | -0.39 | i | x | x | x
C=CCn1c(SCCC)nc2sc3c(c2c1=O)CCc1ccccc1-3 | i | i | i | -8 | 0.57 | i | i | i | i
CC1(C)Cc2c(C#N)c(N3CCCC3)nc(-c3ccco3)c2CO1 | i | i | i | -26 | 0.39 | i | i | i | i
Cc1ccc(NC(=O)COc2cccc3c2OC(C)(C)C3)c(O)c1 | x | i | x | x | x | x | x | x | x
CC(C)Nc1nc(NC(C)C)nc(SCCOC(=O)Nc2ccc(Cl)cc2Cl)n1 | i | i | i | -9 | -0.18 | i | i | i | i
Fc1ccccc1OCC1CCCN(Cc2nc(CC3CC3)no2)C1 (centres undefined) | i | i | i | -9 | 0.06 | i | i | i | i
Cc1ccc(-n2c(C)nc3c(cnn3-c3ccc(C)c(C)c3)c2=O)cc1C | i | i | i | -11 | 0.08 | i | i | i | i
CCCC(=O)c1ccc2c(c1)OCCO2 | i | i | i | -1 | 0.06 | i | x | x | x
